pEC50, pIC50: −log10 of the molar value.

The target in data set [1] is Human immunodeficiency virus type 1 reverse transcriptase (Human immunodeficiency virus 1, UniProt Q72547). The data set can be described thus: Inhibition of HIV1 reverse transcriptase assessed as inhibition of biotinylated dUTP incorporation after 1 hr by ELISA. The method in brief:
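Recombinant HIV-1 RT kit (colorimetric ELISA). Poly(A)·oligo(dT)₁₅ template/primer with DIG-dUTP, biotin-dUTP and dTTP, ±inhibitor, 1 h at 37 °C. Product captured on streptavidin plate (1 h, 37 °C), then anti-DIG-POD (1 h, 37 °C), ABTS developed at 25 °C, A405 read. IC₅₀ = concentration inhibiting biotin-dUTP incorporation by 50%.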
(In general: ELISA stands for enzyme-linked immunosorbent assay.)

Data set [2] can be described thus: Selectivity index, ratio of CC50 for human MT4 cells to EC50 for HIV2 ROD. Format: toxicity, cell-based. The following applies: read-out: Ratio CC50/EC50. The method in brief:
(§1)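 Selectivity index is CC₅₀/EC₅₀. Both values come from the same MTT assay in MT-4 cells: mock-infected and virus-infected (100-300 CCID₅₀) wells were run in parallel and read at day 5.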

A short description of data set [3]: Selectivity index, ratio of CC50 for human MT4 cells to EC50 for HIV1 RES056. Type of data set: toxicity, cell-based. The following applies: read-out: Ratio CC50/EC50. The method in brief:
as §1

Data set [4] concerns Human immunodeficiency virus 2. The data set can be described thus: Antiviral activity against HIV2 ROD infected in human MT4 cells assessed as protection against virus-induced cytopathic effect after 5 days by MTT assay. Type of data set: functional, organism-based. The following applies: Human immunodeficiency virus 2, ISOLATE ROD, MT4, 120 h. In outline:
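MT-4 cells resuspended at 6 × 10⁵ cells/mL after centrifugation at 200 g for 5 min. HIV-2 (ROD) added at 100-300 CCID₅₀. Test compound given as serial five-fold dilutions, triplicate wells. Viability of infected cells measured spectrophotometrically by MTT after 5 days. EC₅₀ = concentration giving 50% protection against viral cytopathic effect.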

Data set [5] can be described thus: Selectivity index, ratio of CC50 for human MT4 cells to EC50 for HIV1 3B. Format: toxicity, cell-based. The following applies: read-out: Ratio CC50/EC50. In outline:
as §1

Data set [6] can be described thus: Cytotoxicity against human MT4 cells after 5 days by MTT assay. Format: cell-based. The method in brief: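 Exponentially growing MT-4 cells resuspended at 6 × 10⁵ cells/mL and exposed to serial five-fold compound dilutions in triplicate, mock-infected alongside infected wells. Viability read by MTT assay at day 5. CC₅₀ = concentration reducing mock-infected cell viability by 50%.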
A general note: Tetrazolium dyes change colour on reduction, which living cells bring about.

For data set [7], the system named is Human immunodeficiency virus 1. The data set can be described thus: Antiviral activity against HIV1 RES056 harboring reverse transcriptase K103N/Y181C double mutant infected in human MT4 cells assessed as protection against virus-induced cytopathic effect after 5 days by MTT assay. Format: functional, organism-based. To be noted: Human immunodeficiency virus 1, RES056, MT4, 120 h. The method in brief: (§2)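 MT-4 cells, growing exponentially, were spun and resuspended at 6 × 10⁵ cells/mL. They were infected at the start together with compound, given as serial five-fold dilutions in triplicate wells, with mock-infected wells run in parallel. Viability was read by MTT after 5 days. EC₅₀ is the concentration giving 50% protection against viral cytopathic effect.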

The subject of data set [8] is Human immunodeficiency virus 1. Description: Antiviral activity against HIV1 3B harboring wild type reverse transcriptase infected in human MT4 cells assessed as protection against virus-induced cytopathic effect after 5 days by MTT assay. To be noted: Human immunodeficiency virus 1, 3B, MT4, 120 h. Format: functional, organism-based. The method in brief:
as §2
In general terms: Damage to the host cells serves as the signal in cytopathic effect assays.

Data set [9] has as its system Human immunodeficiency virus 1. The data set can be described thus: Antiviral activity against HIV1 harboring reverse transcriptase K101N/Y181C double mutant infected in human MT4 cells. Format: functional, organism-based. The following applies: Human immunodeficiency virus 1, MT4.
In data set [10] the test system is Human immunodeficiency virus 1. Description: Antiviral activity against HIV1 harboring reverse transcriptase Y181C mutant infected in human MT4 cells. Type of data set: functional, organism-based. The following applies: Human immunodeficiency virus 1, MT4.
In data set [11] the test system is Human immunodeficiency virus 1. Description: Antiviral activity against HIV1 harboring reverse transcriptase K101N mutant infected in human MT4 cells. Format: functional, organism-based. To be noted: Human immunodeficiency virus 1, MT4.
Data set [12] relates to Human immunodeficiency virus 1. The data set can be described thus: Antiviral activity against HIV1 harboring wild type reverse transcriptase infected in human MT4 cells. Type of data set: functional, organism-based. The following applies: Human immunodeficiency virus 1, MT4.

As to `Cc1cc(C)c(Oc2cc(Nc3ccc(C#N)cc3)[nH]c(=O)c2)c(C)c1`, in data set [1], the negative logarithm of the IC50 (pIC50) is 4.41. Besides, the figures for the selectivity ratio in [2], in data set [3] and in data set [5] were under 1, under 1 and 87, respectively. The pEC50 in data set [4] was under 4.49; in data set [7], under 4.49; in data set [8] it was 6.43. In data set [6], this molecule yielded a half-maximal cytotoxic concentration (CC50) at 120 h of 32000 nM.

As for `Cc1cc(C)cc(Oc2c(CSCc3ccco3)c(C)[nH]c(=O)c2I)c1`, the pEC50 was 8.40 in [9], 8.30 in [10], 9.00 in data set [11] and 8.70 in data set [12].

In the case of `Cc1cc(C#N)cc(C)c1Oc1nc(Nc2ccc(C#N)cc2)nc(N)c1Br` [ETRAVIRINE], the pEC50 is 8.37 in [9] and 8.92 in data set [11].

For orientation: pIC50 means the negative decadic logarithm of the IC50, by convention in mol/L. The pEC50 is the negative decadic logarithm of the EC50, by convention in mol/L. As a reminder, the CC50 is the concentration giving 50% cytotoxicity. A low value points to greater toxicity to the cells.

The values above are taken from ChEMBL document CHEMBL3120159, “Discovery of 2-pyridone derivatives as potent HIV-1 NNRTIs using molecular hybridization based on crystallographic overlays” (Bioorg Med Chem, 2014).
